ChEMBL document CHEMBL4513216, “Probing the Open Global Health Chemical Diversity Library for Multistage-Active Starting Points for Next-Generation Antimalarials” (ACS Infect Dis, 2020)

Test: Toxicity liver stage against HepG2, at 10uM
Assay type: cell-based
Parameters: test concentration 10 uM, cell line HepG2-A16-CD81EGFP
Conditions: human, HepG2-A16-CD81EGFP cells; read-out: INHIBITION
Summary of the method: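 Uninfected HepG2-A16-CD81EGFP cells, 3 × 10^3 per well, 1536-well, plated on prespotted compound at 10 μM final, parasite-free screening media added to match infected plates; puromycin 10 μM positive, DMSO 0.5% negative; run in parallel with 48 h PbLuc assay at 37 °C, 5% CO2; viability by CellTiter-Glo luminescence, normalized to controls.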

Structure (SMILES)	cytotoxicity at 10 µM
CCOC(=O)C1(Cc2cccc(OC)c2)CCN(Cc2ccon2)CC1	2.61%
CCOn1c(SC(C)C)nc2ccccc2c1=O	-5.36%
c1cncc(-c2nnc([C@H]3CCN(CC4CCCCC4)C3)o2)c1	-6.72%
O=C(c1cc2c(Cl)cccc2[nH]1)N1CCN(CCc2ccccn2)CC1	3.07%
CC(O)(CNC(=O)c1c(F)cccc1Cl)c1ccco1 (configuration not stated)	2.22%
COCCNC(=O)NC1(c2nc(-c3ccncc3)no2)CCCCC1	-2.46%
CN1CCCN(C(=O)c2nc3c(n2C)CCN(c2ncccn2)C3)CC1	-9.18%
CCNC(=O)c1ccc2ccc(N(CC)CC)n2c1	1.67%
CNC(=O)[C@H]1C[C@@H]2CN(c3cc(OC)ncn3)C[C@@H]2N1C(C)C	-8.84%
Cc1cccc(CO[C@H]2CO[C@@]3(CCN(S(=O)(=O)N(C)C)C3)C2)n1	7.7%
CN(C)S(=O)(=O)N1C[C@@H](OCc2ccccn2)[C@H]2OCCC[C@H]21	10.7%
Cc1cc(-c2cccc(C(=O)O)c2)nc(C2CCN(C(C)C)CC2)n1	-0.723%
Cn1nccc1CCC(=O)N1CCCC(Cc2cccnc2)C1 (configuration not stated)	-3.14%
Cc1nc(Nc2ncccn2)cc(C2CCCN2CC(C)C)n1 (configuration not stated)	7.02%
O=c1c(Cc2ccccc2)c(O)ccn1CCc1ccccc1	10.3%
CC(C)c1noc(C[S+]([O-])CC(=O)Nc2cc(F)ccc2F)n1 (configuration not stated)	8.15%
CC(O)CN(C(=O)NC1CC1)C(C)C (configuration not stated)	13.1%
CC(C)(C)c1nc(CN2CCC(N3CCCCC3)CC2)no1	-0.48%
Cc1cccc(C(C)C)c1NC(=O)NCCN(C(C)C)C(C)C	-8.98%
CC(c1nc(C2CC2)no1)N1CCc2c(ncn2C)C1 (configuration not stated)	1.09%
O=C(c1cnc(NCc2cccnc2)c(Cl)c1)N1CCCCC1	8.89%

Structure (SMILES)	cytotoxicity at 10 µM
O=C1OCCCN1Cc1nc(-c2ccc(N3CCCCC3)cc2)no1	7.04%
Cc1nc(CCCNC(=O)Nc2cc(F)cc(F)c2)n[nH]1	-8.39%
COc1ccnc(N2CCN(Cc3ncc(-c4ccccc4)o3)CC2)n1	-10.2%
CCc1cc(CNC(=O)N(C2CC2)C(C)c2ccco2)[nH]n1 (configuration not stated)	4.18%
O=C(CCn1cccn1)NCC(c1cccs1)N1CCOCC1 (configuration not stated)	-2.49%
COc1ccc(CNC(C)c2ccc(Cl)cc2)c(OC)c1OC (configuration not stated)	7.74%
CCc1nc(NS(=O)(=O)c2ccc(F)cc2Cl)no1	0.528%
Cc1cnn(C2CCN(Cc3ccccc3)C2)c1N (configuration not stated)	-3.76%
COC1CCCN(C(=O)NCCCF)C1 (configuration not stated)	0.215%
NC(=O)NC(=O)CCSc1ccccc1Cl	11.8%
CC(NC(=O)N1CCC(CO)CC1)c1csc2ccccc12 (configuration not stated)	-5.4%
Cc1ccc(S(=O)(=O)NC(=O)CCOCC(C)C)s1	-5.36%
Cc1ccc(C(C)N(C)CCS(=O)(=O)CCC(N)=O)cc1 (configuration not stated)	-52.5%
Cc1c(C(=O)NCC(C)C)nnn1-c1cccc2c1CCN(C)C2	-7.69%
O=C(c1cscn1)N1CC[C@H]2[C@@H]1CCC(=O)N2c1ccccc1	-68.8%
Cc1[nH]c2ccccc2c1-c1ccnc(N[C@H](CO)CC(C)C)n1	0.97%
CC(C)S(=O)(=O)NCc1cccnc1Oc1ccc(F)cc1F	5.98%
OC1(CN2CCCC2)COCCN(c2ncnc3[nH]cnc23)C1 (configuration not stated)	0.458%
CC(C)C(C(=O)N1CCC2(CC1)CN(C)C(=O)O2)c1ccccc1 (configuration not stated)	-53.6%
Cc1csc2c(N3CCC(NCCCC4CCOC4)CC3)ncnc12 (configuration not stated)	3.3%
Cc1nccn1CCN1C(=O)CC2(CCCC2)CC1=O	-2.11%

Structure (SMILES)	cytotoxicity at 10 µM
CCN(CC)C(=O)Cn1cc(C(=O)NCCCc2scnc2C)nn1	-7.38%
COc1c(C)cnc(CN2CCCCC2CCN2CCOCC2)c1C (configuration not stated)	-4.27%
CNC(=O)[C@@H]1C[C@@H](N)CN1Cc1ccc2cccc(OC)c2n1	0.719%
CCc1csc(CNc2cc(C)nc(-c3cccnc3)n2)n1	4.83%
CC(=O)Nc1ccc(CNC(=O)CNCc2sc(C)nc2C)cc1	6.95%
Cc1cccc(C(C(=O)NCc2nc(-c3ncccn3)no2)N(C)C)c1 (configuration not stated)	-1.57%
Cc1nc[nH]c1-c1nccn1CCN1CCOC1=O	-5.58%
COc1ccc2nc(CCNC(=O)c3cc(CC(C)C)no3)[nH]c2c1	0.808%
CCCNC(=O)c1ccc(S(=O)(=O)NC2(COC)CCCC2)cc1	-49.9%
CC(=O)NCc1nnc2n1CCN(c1ncnc3c1CCC3)CC2	13%
CN1CCCC1c1ccc(C(=O)Nc2c3c(nn2C)CCC3)s1 (configuration not stated)	-7.3%
CSCCNc1ccc(C(=O)N(C)Cc2ccc3ccccc3n2)cn1	9.65%
CSc1nccc(N2C[C@@H](CN3CCCCC3)[C@@H](CO)C2)n1	-3.59%
Cc1ccc(C)c(C(=O)Nc2ccc(OC3CCN(C)CC3)cc2)c1	8.97%
COc1cccc(Cc2nc3c([nH]2)CC(C)(C)CNC3=O)c1OC	-2.88%
COC(=O)c1ccc(CNCc2ccn(C)n2)cc1	-2.64%
Cn1cc(C2CCCN2Cc2csc(C(C)(C)C)n2)cn1 (configuration not stated)	-4.87%
CC(C)c1n[nH]c(C(=O)Nc2cc[nH]n2)c1Br	-9.73%
Cc1cnn(CC(C)NCc2ccc(S(C)(=O)=O)cc2)c1 (configuration not stated)	4.62%
CCN1CCN(CC(O)c2ccc(OC(F)(F)F)cc2)CC1 (configuration not stated)	-4.47%
Nc1nc(C(=O)NCC2CCC3(CCNCC3)CO2)cs1 (configuration not stated)	21%

Structure (SMILES)	cytotoxicity at 10 µM
Cn1cc(CNC2CCc3c(ccc(=O)n3Cc3cccnc3)C2)cn1 (configuration not stated)	-108%
Cc1ccc(CN2CCOC3(CCN(C(=O)C4CC=CC4)CC3)C2)cc1	15.5%
CN(C)C(=O)C1CCC2(CCN(Cc3cnn(C)c3)CC2)C1 (configuration not stated)	5.01%
COCCN1CCC2(CC1)CC(NC(=O)C(C)C)c1ccccc1O2 (configuration not stated)	3.82%
COCCN1C(=O)C2(CCN(CC3CC3)CC2)c2ccccc21	-115%
c1cnc(N2CCCC3(CCN(CC4CCC4)C3)C2)nc1 (configuration not stated)	-82.8%
O=C(c1cccnc1)N1CCN2C[C@H](Oc3cncnc3)C[C@H]2C1	8.1%
c1ccc(O[C@@H]2CC[C@H]3[C@H]2OCCN3CC2CCOCC2)nc1	-1.02%
CC(C)OCCCN(CC(=O)N1CCNCC1)C(=O)c1ccc(F)cc1	8.85%
O=S(=O)(c1ccccc1)N1CCC2(CCCN2Cc2cccnc2)C1 (configuration not stated)	-73.5%
CNCC(=O)N1CCC(c2ccnc(Nc3ccc(C)cn3)n2)C1 (configuration not stated)	-2.29%
COCCN1CCO[C@H]2CCN(C(=O)c3ccnnc3)CC[C@@H]21	0.196%
CNC(=O)C1Cn2ccnc2C2(CCN(Cc3nccs3)CC2)O1 (configuration not stated)	-67.2%
CNC(=O)CC1CC2(CCN(c3ncccn3)CC2)c2ccccc21 (configuration not stated)	11.6%
Cc1nc(CN2CCc3ncnc(C)c3CC2)cs1	-1.8%
Cc1nc(C2(O)CCCNCC2)sc1CCOc1ccccc1Cl (configuration not stated)	-28.1%
COCCN1CCCn2cnc(CNC3CCCC3)c2C1	4.92%
Cc1ccnn1CCC(=O)N1C[C@@H]2CC[C@H]1CN(CC(=O)N(C)C)C2	8.42%
Oc1coc2cc(OC[C@@H]3CCCN4CCCC[C@H]34)ccc12	1.96%
